This is an account of results in ChEMBL document CHEMBL1759858, “The novel anti-tumor agents of 4-triazol-1,8-naphthalimides: synthesis, cytotoxicity, DNA intercalation and photocleavage” (Eur J Med Chem, 2011).

SMILES strings stand for the structures. pIC50: −log10 of the molar value. Activity calls are given as the source filed them. No cut-off for these calls is given here.

As a reminder, the pIC50 is the IC50 on a negative log10 scale, so that one unit is a factor of ten. Read a high pIC50 as a small IC50.

Assay [1] relates to SMMC-7721. As to the kind of experiment: Cytotoxicity against human SMMC7721 cells after 48 hrs by MTT assay. The assay is classed as functional, cell-based. To be noted: SMMC-7721, 48 h. An outline of the steps: (§1)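 MCF-7 and 7721 cells were plated at 1 × 10⁵ cells/ml and exposed for 48 h to a concentration range of compound added from DMSO (final DMSO/medium below 0.001). MTT (5 mg/mL stock in PBS) was added for 3 h, and formazan was dissolved in SDS 200 g/L/50% formamide lysis buffer (pH 4.7). Absorbance was read at 570 nm, with ≥3 experiments. IC50 was taken from mean % absorbance plotted against concentration.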

For assay [2], the system named is Nucleic Acid. As to the kind of experiment: Induction of DNA cleavage measured using 2 hrs UV-irradiated Escherichia coli super coiled pBR322 DNA assessed as formation of relaxed open circular form 2 DNA at 100 uM by agarose gel electrophoresis. The assay is classed as nucleic-acid assay. An outline of the steps: (§2)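 Supercoiled pBR322 plasmid (0.05 mM bp) in Tris-HCl (pH 7.5) was incubated with compound at 37 °C and irradiated with 365 nm UV for 2 h. Controls were DNA alone, with and without irradiation. Cleavage forms were resolved on 1% agarose gel electrophoresis.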

Assay [3] relates to MCF7. As to the kind of experiment: Cytotoxicity against human MCF7 cells after 48 hrs by MTT assay. The assay is classed as functional, cell-based. To be noted: MCF7, 48 h. An outline of the steps: as §1
Assay [4] deals with HeLa. As to the kind of experiment: Cytotoxicity against human HeLa cells after 48 hrs by MTT assay. The assay is classed as functional, cell-based. On the technique in general: Tetrazolium assays rely on reduction of a dye to a coloured formazan, in cell work by metabolically active cells.
The subject of assay [5] is Calf thymus DNA. As to the kind of experiment: Binding affinity to calf thymus DNA at compound to DNA ratio of > 0.80 by circular dichroism. The assay is classed as nucleic-acid assay. The conditions noted are these: Bos taurus. An outline of the steps: (§3)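 CD spectra were recorded on calf thymus DNA at a fixed concentration in Tris-HCl buffer (pH 7.0). Compound was titrated at R (compound/DNA) ratios of 0.02, 0.04, 0.10, 0.16, 0.20, 0.30, 0.40, 0.60, 0.80, 1.00, 1.2 and 1.40, and compared with free DNA.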
Background: Circular dichroism is widely used to follow secondary structure.

The test system of assay [6] is Calf thymus DNA. Nature of the assay: Binding affinity to calf thymus DNA at compound to DNA ratio of >0.20 to < 0.80 by circular dichroism. The assay is classed as nucleic-acid assay. The conditions noted are these: Bos taurus. An outline of the steps: as §3
For assay [7], the system named is Calf thymus DNA. As to the kind of experiment: Binding affinity to calf thymus DNA at compound to DNA ratio of <= 0.20 by circular dichroism. The assay is classed as nucleic-acid assay. To be noted: Bos taurus. The essentials:
as §3

The test system of assay [8] is Nucleic Acid. As to the kind of experiment: Induction of DNA cleavage measured using 2 hrs UV-irradiated Escherichia coli super coiled pBR322 DNA assessed as formation of linear form 3 DNA at 100 uM by agarose gel electrophoresis. The assay is classed as nucleic-acid assay. An outline of the steps: as §2
Assay [9] has as its system Calf thymus DNA. As to the kind of experiment: Binding affinity to calf thymus DNA assessed as DNA damage at increasing compound to DNA ratio by viscosity measurement. The assay is classed as nucleic-acid assay. To be noted: Bos taurus. The essentials: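 Calf thymus DNA was dissolved in 30 mM Tris-HCl (pH 7.5), held overnight at 4 °C, sonicated for 10 min and filtered to remove insoluble material. Viscosity was then measured as the compound-to-DNA ratio was increased.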

Assay [10] relates to MCF7. As to the kind of experiment: Ratio of IC50 for amonafide to compound for human MCF7 cells. The assay is classed as functional. The essentials:
(§4)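 The ratio compares IC50s from the 48 h MTT assay on MCF-7 or 7721 cells (1 × 10⁵ cells/ml, readout at 570 nm, ≥3 experiments). Amonafide was run as the control under the same conditions, and the ratio is its IC50 divided by the compound's.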

Assay [11] has as its system SMMC-7721. Nature of the assay: Ratio of IC50 for amonafide to compound for human SMMC7721 cells. The assay is classed as functional. An outline of the steps:
as §4

For assay [12], the system named is Calf thymus DNA. As to the kind of experiment: Binding affinity to calf thymus DNA assessed as induction of hypochromatic effect by spectrophotometry. The assay is classed as nucleic-acid assay. The conditions noted are these: Bos taurus. The essentials:
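UV-vis absorption spectra of a fixed compound concentration were recorded during stepwise addition of calf thymus DNA in 30 mM Tris-HCl (pH 7.5). Hypochromicity and bathochromic shift were monitored, and the binding constant was calculated from an equation applied to the absorbance data.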

In assay [13] the test system is HeLa. Nature of the assay: Ratio of IC50 for amonafide to compound for human HeLa cells. The assay is classed as functional.

Consider `CCCCN1C(=O)c2cccc3c(-n4cc(-c5ccccc5)nn4)ccc(c23)C1=O`, for which the pIC50 in assay [1] is 4.48; in assay [3] it was 4.71; in assay [4] it was 4.71. In addition, the result in assay [2] was Active.

Consider `CCN(CC)CCN1C(=O)c2cccc3c(-n4cc(-c5ccccc5)nn4)ccc(c23)C1=O`, for which the pIC50 was 5.72 in assay [1], 5.96 in [3] and 4.57 in assay [4]. For the same compound, the outcome in assay [5] was inactive. For the same compound, the outcome in [2], in assay [6], in [7] and in assay [8] was Active.

In the case of `O=C1c2cccc3c(-n4cc(-c5ccccc5)nn4)ccc(c23)C(=O)N1CCO`, the pIC50 in [1], in [3] and in assay [4] was less than 4.00 throughout. The outcome in [2] was Active. Further, the result in [9] was inactive.

As for `O=C1c2cccc3c(-n4cc(-c5ccccc5)nn4)ccc(c23)C(=O)N1CCN1CCNCC1`, the results for the pIC50 in [1], in assay [3] and in assay [4] were 5.81, 6.08 and 4.01, respectively. Further, the result in [2] was Active.

Regarding `CN(C)CCN1C(=O)c2cccc3c(-n4cc(-c5ccccc5)nn4)ccc(c23)C1=O`, the negative logarithm of the IC50 (pIC50) in assay [1] was 6.33; in assay [3], 6.49; in assay [4] it was 5.99. Moreover, the “Ratio IC50” value came out at 5.2 in assay [10], 9.2 in assay [11] and 1.7 in assay [13]. The outcome in [2], in assay [9] and in assay [8] was Active. The Kb in [12] was 2.95 ×10⁵ /M.

As to `CN(C)CCN1C(=O)c2cccc3cc(N)cc(c23)C1=O` [AMONAFIDE], the pIC50 was 5.37 in assay [1], 5.77 in assay [3] and 5.76 in [4].
